Runt-SMMHC FRET: inhibitors of human RUNX1 Runt domain binding to CBFb-SMMHC; 220,000 tested, 0.74% active; inhibition, % at 20 µM; Q01196+Q13951; Cerulean-Runt/Venus-CBFb-SMMHC FRET ratio 530/480, 1 h; AID 1434;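 active = mean inhibition across duplicate retests at 20 µM reaching about 50%, limit read from the data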;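 also: inhibitors lower the FRET ratio by blocking Runt binding to CBFb-SMMHC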
Runt-CBFb FRET: blocks binding of human RUNX1 Runt domain to CBFb | Q01196+Q13951 | Cerulean-Runt/Venus-CBFb FRET ratio 530/480, 1 h | inhibition, % at 20 µM | 220,000 tested, 0.46% active | AID 1496;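 active = inhibition over about 50% at 20 µM in the single-dose screen, limit read from the data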
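System: Cerulean-labeled Runt domain protein | Quantity: 100 nM of each labeled protein | Schedule: 1 h compound exposure, room temperature | Detection: Fluorescence energy transfer, 422 nm excitation, 530/480 nm emission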
RanGTP-Impb inh: inhibitors of RanGTP-importin-beta interaction, primary screen, biochemical, FRET, CFP-Ran, YFP-importin-beta, homogeneous. cell-free CFP-Ran/YFP-importin-beta FRET ratio. inhibition, % (no concentration beside the values). 300,000 tested, 1.1% active;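 active = more than half of the replicate wells show a fall in the fluorescence ratio signal beyond about 16%, limit read from the data, passing the limit was not always enough; inconclusive = exactly half of the replicate wells pass the set limit; inactive = fewer than half of replicates pass the limit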
p-CIP stab down: compounds decreasing mouse p/CIP protein stability | AID 1984 | decrease of EGFP signal, % at 10 µM | F442A p/CIP-EGFP cells, EGFP fluorescence, 16 h | Q05BA5 | 290,000 tested, 0.01% active;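 active = EGFP signal decrease of at least 30% at 10 µM or well 3 SD below plate mean, unless failing retest; inactive = the rest, including hits failing retest or dose response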
Pemphigus Ab inh: blocks pemphigus antibody binding to human desmoglein-3; 310,000 tested, 0.48% active; DSG3-coupled beads, scFv-anti-DSG3-GFP binding, flow cytometry; stronger effect = lower value; P32926; AID 588358; binding (percent of control), % at 10 µM;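 active = binding more than 3 SD below its plate's average and above zero; inconclusive = below that plate limit but binding exactly zero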;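 also: hits lower antibody fragment binding to DSG3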
Target sequence (P32926 whole entry, looked up, the tested form may be a part): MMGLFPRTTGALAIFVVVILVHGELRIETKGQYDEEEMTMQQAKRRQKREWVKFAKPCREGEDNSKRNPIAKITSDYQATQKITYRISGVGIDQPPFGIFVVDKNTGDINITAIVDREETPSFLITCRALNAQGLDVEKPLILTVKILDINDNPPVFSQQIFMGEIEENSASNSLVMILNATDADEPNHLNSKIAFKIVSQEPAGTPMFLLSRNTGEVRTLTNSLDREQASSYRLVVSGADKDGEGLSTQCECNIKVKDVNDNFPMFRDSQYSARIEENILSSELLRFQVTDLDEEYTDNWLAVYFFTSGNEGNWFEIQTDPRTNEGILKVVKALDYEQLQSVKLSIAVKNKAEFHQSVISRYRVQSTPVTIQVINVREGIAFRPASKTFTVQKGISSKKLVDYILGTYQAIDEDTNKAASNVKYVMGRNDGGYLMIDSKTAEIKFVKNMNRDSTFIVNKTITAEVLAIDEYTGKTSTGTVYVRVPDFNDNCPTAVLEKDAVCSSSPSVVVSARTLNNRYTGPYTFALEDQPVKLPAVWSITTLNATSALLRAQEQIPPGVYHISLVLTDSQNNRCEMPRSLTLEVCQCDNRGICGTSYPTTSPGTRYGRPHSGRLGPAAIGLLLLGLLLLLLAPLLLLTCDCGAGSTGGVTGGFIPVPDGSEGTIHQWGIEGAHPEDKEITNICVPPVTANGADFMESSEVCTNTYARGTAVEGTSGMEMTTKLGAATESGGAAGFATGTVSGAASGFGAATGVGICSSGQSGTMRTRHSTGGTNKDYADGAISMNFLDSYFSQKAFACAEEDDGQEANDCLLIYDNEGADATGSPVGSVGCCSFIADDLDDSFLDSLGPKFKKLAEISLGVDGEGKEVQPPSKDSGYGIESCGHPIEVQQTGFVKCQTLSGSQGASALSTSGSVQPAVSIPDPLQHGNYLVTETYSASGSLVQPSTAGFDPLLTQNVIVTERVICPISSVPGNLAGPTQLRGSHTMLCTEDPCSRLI
Hck-Nef inh: human Hck-Nef kinase inhibition. Recombinant Hck-YEEI plus Nef, Z-Lyte FRET kinase assay. inhibition, % at 20 µM. 220,000 tested, 0.68% active;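 active = Hck-Nef kinase inhibition above about 50%, limit read from the data; inactive = inhibition below that limit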
Numbers stand for hits. This is a sample that favours compounds with a hit; in the whole collection about 2.1% have one here.

What do the screens show for `O=C(CN(C(=O)CCC(=O)Nc1ccccn1)C1CCCC1)NCc1ccc(F)cc1`?
RanGTP-Impb inh: inactive; p-CIP stab down: inactive; Pemphigus Ab inh: inactive

Results for C[C@@H]1CN([C@@H](C)CO)S(=O)(=O)c2ccc(Br)cc2O[C@@H]1CN(C)C(=O)C1CC1 ?
Pemphigus Ab inh: 84.5

What do the screens show for `COc1cc(/C=N/Nc2ccc(S(N)(=O)=O)cc2[N+](=O)[O-])cc(OC)c1O`?
Runt-SMMHC FRET: inactive; Runt-CBFb FRET: inactive; RanGTP-Impb inh: inactive; p-CIP stab down: inactive; Pemphigus Ab inh: 83; Hck-Nef inh: inactive

How did CC1(C)CC(=O)C=C(Nc2ccc(C(=O)O)cc2)C1 do in these assays?
Runt-SMMHC FRET: inactive; Runt-CBFb FRET: inactive; RanGTP-Impb inh: 29; p-CIP stab down: inactive; Pemphigus Ab inh: inactive; Hck-Nef inh: inactive

How did Oc1ccc2nnc3c(Br)cnn3c2c1 do in these assays?
RanGTP-Impb inh: 53; p-CIP stab down: inactive; Pemphigus Ab inh: inactive

How did Cc1nn(-c2cccc(C(F)(F)F)c2)c(=O)c2ccccc12 do in these assays?
RanGTP-Impb inh: inactive; p-CIP stab down: inactive; Pemphigus Ab inh: 94.3

What do the screens show for `COc1ccc(C(=O)/C=C/Nc2ccc(S(=O)(=O)Nc3nc(C)cc(C)n3)cc2)cc1OC`?
Runt-SMMHC FRET: 67; Runt-CBFb FRET: inactive; RanGTP-Impb inh: inactive; p-CIP stab down: inactive; Pemphigus Ab inh: inactive; Hck-Nef inh: inactive

How did COc1ccccc1NC(=O)c1cc2ccc(O)cc2o/c1=N\O do in these assays?
Runt-SMMHC FRET: 81; Runt-CBFb FRET: 95; RanGTP-Impb inh: 135; p-CIP stab down: inactive; Pemphigus Ab inh: inactive; Hck-Nef inh: inactive

What do the screens show for `Cc1cc(N(C)C(=O)c2ccc3c(c2)S(=O)(=O)c2cc(Cl)ccc2C3=O)c(C(F)(F)F)o1`?
Pemphigus Ab inh: inactive

Results for CCOC(=O)c1c(NC(=O)c2ccccc2C(=O)O)sc2c1CCCC2 ?
RanGTP-Impb inh: inactive; p-CIP stab down: inactive; Pemphigus Ab inh: 68

How did CC1CCCN(S(=O)(=O)c2ccc(S(=O)(=O)N3CCC4(CC3)OCCO4)cc2)C1 (configuration not stated) do in these assays?
Runt-SMMHC FRET: inactive; Runt-CBFb FRET: inactive; RanGTP-Impb inh: inactive; p-CIP stab down: inactive; Pemphigus Ab inh: 68.1; Hck-Nef inh: inactive

Results for COc1cc(C(=O)N2CCCN(C)CC2)cc(OC)c1C ?
RanGTP-Impb inh: inactive; p-CIP stab down: inactive; Pemphigus Ab inh: inactive

How did CCNc1ncnc2c1cnn2C1CCCO1 (configuration not stated) do in these assays?
Pemphigus Ab inh: inactive

What do the screens show for `CCCn1nc(NC(=O)COC)c2cc3cc(C)ccc3nc21`?
RanGTP-Impb inh: 23; p-CIP stab down: inactive; Pemphigus Ab inh: inactive

How did Cn1cc(S(=O)(=O)N2CCCC2)cc1C(=O)NCc1ccccc1Cl do in these assays?
RanGTP-Impb inh: inactive; p-CIP stab down: inactive; Pemphigus Ab inh: inactive

Results for COc1ccc(C2CC(c3ccccc3)=NN2C(=O)CCC(=O)O)cc1 (configuration not stated) ?
RanGTP-Impb inh: inactive; p-CIP stab down: inactive; Pemphigus Ab inh: inactive

What do the screens show for `COc1cc(C2=NOC(C(=O)Nc3ccc(C(C)=O)cc3)C2)cc(OC)c1OC` (configuration not stated)?
Runt-SMMHC FRET: inactive; Runt-CBFb FRET: inactive; RanGTP-Impb inh: inactive; p-CIP stab down: inactive; Pemphigus Ab inh: 79.1; Hck-Nef inh: inactive

Results for CCOC(=O)C1=C(CSc2nc(CC)c(C)cc2C#N)OC(N)=C(C#N)C1c1ccccc1 (configuration not stated) ?
Runt-SMMHC FRET: inactive; Runt-CBFb FRET: inactive; RanGTP-Impb inh: 22; p-CIP stab down: inactive; Pemphigus Ab inh: inactive; Hck-Nef inh: inactive

How did CCN(CC)C(=O)c1ccccc1NC(=O)CN1C(=O)c2ccccc2S1(=O)=O do in these assays?
RanGTP-Impb inh: inconclusive; p-CIP stab down: inactive; Pemphigus Ab inh: inactive

How did O=C(Nc1ccccc1C(=O)N1CCCC1)c1ncoc1-c1cccc(Cl)c1 do in these assays?
RanGTP-Impb inh: inactive; p-CIP stab down: inactive; Pemphigus Ab inh: inactive

Results for CCc1ccc(NC(=O)CN(c2ccc(OC)cc2)S(=O)(=O)c2c(C)[nH]c(=O)[nH]c2=O)cc1 ?
RanGTP-Impb inh: inactive; p-CIP stab down: inactive; Pemphigus Ab inh: inactive

Results for FC(F)(F)c1cc(-c2cccs2)nc2cc(-c3cccs3)nn12 ?
Runt-SMMHC FRET: inactive; Runt-CBFb FRET: inactive; RanGTP-Impb inh: 43; p-CIP stab down: inactive; Pemphigus Ab inh: inactive; Hck-Nef inh: inactive

Results for CC(C)NC(=O)C(=O)NCc1ccccn1 ?
Runt-SMMHC FRET: inactive; Runt-CBFb FRET: inactive; RanGTP-Impb inh: inactive; p-CIP stab down: inactive; Pemphigus Ab inh: inactive; Hck-Nef inh: inactive

Results for CCOc1ccccc1NC(=O)C(=O)N/N=C/c1ccc([N+](=O)[O-])cc1 ?
Runt-SMMHC FRET: inactive; Runt-CBFb FRET: inactive; RanGTP-Impb inh: inconclusive; p-CIP stab down: inactive; Pemphigus Ab inh: 93; Hck-Nef inh: inactive

How did COc1ccc(CCn2c(=N)c(C(=O)NCCN3CCOCC3)cc3c(=O)n4ccccc4nc32)cc1OC do in these assays?
RanGTP-Impb inh: inactive; p-CIP stab down: inactive; Pemphigus Ab inh: inactive

Results for Cc1cc(Nc2c(C)n(C)n(-c3ccccc3)c2=O)n2c(nc3cc(F)c(F)cc32)c1C#N ?
Runt-SMMHC FRET: inactive; Runt-CBFb FRET: inactive; RanGTP-Impb inh: 96; p-CIP stab down: inactive; Hck-Nef inh: inactive

How did COc1ccc(OC)c(NC(=O)CSc2nnc3ccc(-c4ccccn4)nn23)c1 do in these assays?
RanGTP-Impb inh: inconclusive; Pemphigus Ab inh: inactive

What do the screens show for `Cc1ccc(S(=O)(=O)N2CCN(S(=O)(=O)N3CCC(C)CC3)CC2)cc1C`?
RanGTP-Impb inh: inactive; p-CIP stab down: inactive; Pemphigus Ab inh: inactive

What do the screens show for `CCOC(=O)c1cnc2c(C)cccc2c1NCc1ccco1`?
Runt-SMMHC FRET: inactive; Runt-CBFb FRET: inactive; RanGTP-Impb inh: inactive; p-CIP stab down: inactive; Pemphigus Ab inh: inactive; Hck-Nef inh: inactive

Results for CCOc1ccc2nc(NCCNC(=O)CC)c(C#N)cc2c1 ?
Runt-SMMHC FRET: 95; Runt-CBFb FRET: inactive; RanGTP-Impb inh: inactive; p-CIP stab down: inactive; Pemphigus Ab inh: inactive; Hck-Nef inh: inactive

How did N#Cc1c(N)n(-c2ccc(O)cc2)c2nc3ccccc3nc12 do in these assays?
Runt-SMMHC FRET: inactive; Runt-CBFb FRET: inactive; RanGTP-Impb inh: inconclusive; p-CIP stab down: inactive; Pemphigus Ab inh: inactive; Hck-Nef inh: inactive

What do the screens show for `Cc1ccc(C)c(N2CCN(C(=O)CCCn3c(=S)[nH]c4cc5c(cc4c3=O)OCO5)CC2)c1`?
Runt-SMMHC FRET: inactive; Runt-CBFb FRET: inactive; RanGTP-Impb inh: inactive; p-CIP stab down: inactive; Pemphigus Ab inh: 78; Hck-Nef inh: inactive

Results for Cc1ccc(NS(=O)(=O)c2ccc(-c3coc(C)n3)cc2)c(Cl)c1 ?
Pemphigus Ab inh: inactive

What do the screens show for `COCCCn1c(=O)c2ccccc2n(Cc2ccccc2)c1=O`?
RanGTP-Impb inh: inactive; p-CIP stab down: inactive; Pemphigus Ab inh: 100

Screening data deposited in PubChem by several laboratories.
